Test results published in article PMC5152947 (Journal of molecular structure, 2016).
Several values for one entry are separate records, joined by “and”; a condition that tells them apart may be missing. Equal values may be shown once. Read-outs that look alike come from different tables or passages of the source.

What was measured:
[1] = test system: HCT-116 (human colon carcinoma) cells; assay: Cytotoxicity assay; type: cell-based; conditions: for TI (therapeutic index) = (IC50)CCD-18Co/(IC50)cancer cells, HCT-116: 72 h; for IC50: read-out: IC50 HCT-116
[2] = test system: CCD-18Co (human colon fibroblasts); assay: Cytotoxicity assay; type: cell-based; conditions: read-out: IC50 CCD-18Co
[3] = test system: Caco-2 (human epithelial colorectal adenocarcinoma) cells; assay: Cytotoxicity assay; conditions: for TI (therapeutic index) = (IC50)CCD-18Co/(IC50)cancer cells, Caco-2: 72 h; for IC50: read-out: IC50 Caco-2
[4] = target: human serum albumin (HSA) (Homo sapiens, UniProt P02768); assay: Fluorescence quenching titration of human serum albumin; type: binding; conditions: for static quenching constant KS: combined quenching analysis
human serum albumin (HSA), sequence (P02768 25-609): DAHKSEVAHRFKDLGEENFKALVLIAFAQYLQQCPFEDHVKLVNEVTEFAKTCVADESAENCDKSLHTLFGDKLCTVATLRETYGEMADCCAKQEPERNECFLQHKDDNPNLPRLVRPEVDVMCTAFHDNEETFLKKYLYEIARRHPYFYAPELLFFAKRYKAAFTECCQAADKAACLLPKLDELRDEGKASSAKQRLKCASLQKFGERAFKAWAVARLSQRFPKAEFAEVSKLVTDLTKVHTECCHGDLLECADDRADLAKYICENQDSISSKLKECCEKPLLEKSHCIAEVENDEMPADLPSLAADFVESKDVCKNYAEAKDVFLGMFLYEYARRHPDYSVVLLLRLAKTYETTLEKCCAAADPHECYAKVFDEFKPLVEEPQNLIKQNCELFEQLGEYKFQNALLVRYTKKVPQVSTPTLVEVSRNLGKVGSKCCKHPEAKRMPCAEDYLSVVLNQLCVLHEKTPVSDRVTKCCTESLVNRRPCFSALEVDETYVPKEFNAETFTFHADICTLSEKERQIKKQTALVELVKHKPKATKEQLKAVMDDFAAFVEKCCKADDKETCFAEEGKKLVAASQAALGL

[5] = test system: supercoiled pBR322 plasmid DNA; assay: Chemical nuclease activity, agarose gel electrophoresis; type: biochemical; conditions: 50 and 100 μM, 1 h, 37 °C
In short: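 Supercoiled pBR322 (0.1 mg/mL) was incubated 1 h with complex in Tris buffer (50 mM Tris, 18 mM NaCl, pH 8.2), in the dark or under UV exposure, aerobic. Loading buffer quench, then 1% agarose gel in TBE (pH 8.2) at 70 V for 1 h. Gels stained with ethidium bromide ([…], 30 min), imaged under UV, and scored for nicked Form II.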

COc1cc([C@@H]2c3cc4c(cc3[C@@H](O[C@@H]3O[C@@H]5CO[C@@H](C)O[C@H]5[C@H](O)[C@H]3O)[C@H]3COC(=O)[C@H]23)OCO4)cc(OC)c1O [Etoposide, reference compound]
TI (therapeutic index) = (IC50)CCD-18Co/(IC50)cancer cells, HCT-116 [1]: 3.07
IC50 ([1]; Homo sapiens, HCT-116, 24 h): 28.9 ± 2 µM
IC50 ([1]; Homo sapiens, HCT-116, 48 h): 26.9 ± 1.5 µM
IC50 ([1]; Homo sapiens, HCT-116, 72 h): 14.3 ± 1.4 µM
IC50 ([2]; Homo sapiens, CCD-18Co, 24 h): 51.2 ± 1.1 µM
IC50 ([2]; Homo sapiens, CCD-18Co, 48 h): 48.7 ± 3.1 µM
IC50 ([2]; Homo sapiens, CCD-18Co, 72 h): 43.9 ± 1.8 µM
TI (therapeutic index) = (IC50)CCD-18Co/(IC50)cancer cells, Caco-2 [3]: 2.71
IC50 ([3]; Homo sapiens, Caco-2, 24 h): 23 ± 0.9 µM
IC50 ([3]; Homo sapiens, Caco-2, 48 h): 18.9 ± 1.6 µM
IC50 ([3]; Homo sapiens, Caco-2, 72 h): 16.2 ± 1.7 µM

Ga(EtATSC)3·0.25C2H5OH [Complex 2]
TI (therapeutic index) = (IC50)CCD-18Co/(IC50)cancer cells, HCT-116 [1]: 1.98
IC50 ([1]; 24 h incubation): 49.9 ± 2.5 µM
IC50 ([1]; 48 h incubation): 43.6 ± 2.1 µM
IC50 ([1]; 72 h incubation): 30.1 ± 1.1 µM
Modified Stern-Volmer K ([4]; 298 K): 308000 M⁻¹
Modified Stern-Volmer f (fraction of fluorophore initially accessible) ([4]; 298 K): 1.1
Scatchard K ([4]; 298 K): 29700 M⁻¹
Scatchard n (number of binding sites) ([4]; 298 K): 1.1
Modified Stern-Volmer K ([4]; 303 K): 169000 M⁻¹
Modified Stern-Volmer f (fraction of fluorophore initially accessible) ([4]; 303 K): 1.3
Scatchard K ([4]; 303 K): 17600 M⁻¹
Scatchard n (number of binding sites) ([4]; 303 K): 1.1
IC50 ([2]; 24 h incubation, normal cells): 78.6 ± 2.1 µM
IC50 ([2]; 48 h incubation, normal cells): 60.6 ± 2 µM
IC50 ([2]; 72 h incubation, normal cells): 59.5 ± 2.5 µM
cleavage of pBR322 DNA [5]: cleavage of the DNA occurred
TI (therapeutic index) = (IC50)CCD-18Co/(IC50)cancer cells, Caco-2 [3]: 5 and 5.14
IC50 ([3]; 24 h incubation): 23.1 ± 2.1 µM
IC50 ([3]; 48 h incubation): 18.7 ± 1.7 µM
IC50 ([3]; 72 h incubation): 11.6 ± 1.1 µM

Ga(PhATSC)3·H2O [Complex 3]
TI (therapeutic index) = (IC50)CCD-18Co/(IC50)cancer cells, HCT-116 [1]: 1.33
IC50 ([1]; 24 h incubation): 79 ± 1.1 µM
IC50 ([1]; 48 h incubation): 56 ± 1.7 µM
IC50 ([1]; 72 h incubation): 32.1 ± 2.4 µM
Modified Stern-Volmer K ([4]; 298 K): 302000 M⁻¹
Modified Stern-Volmer f (fraction of fluorophore initially accessible) ([4]; 298 K): 0.93
Scatchard K ([4]; 298 K): 26300 M⁻¹
Scatchard n (number of binding sites) ([4]; 298 K): 0.96
static quenching constant KS ([4]; 298 K): 20400 M⁻¹
Modified Stern-Volmer K ([4]; 303 K): 231000 M⁻¹
Modified Stern-Volmer f (fraction of fluorophore initially accessible) ([4]; 303 K): 1.1
Scatchard K ([4]; 303 K): 20800 M⁻¹
Scatchard n (number of binding sites) ([4]; 303 K): 1.1
static quenching constant KS ([4]; 303 K): 33500 M⁻¹
Modified Stern-Volmer K ([4]; 308 K): 325000 M⁻¹
Modified Stern-Volmer f (fraction of fluorophore initially accessible) ([4]; 308 K): 1.0
Scatchard K ([4]; 308 K): 28800 M⁻¹
Scatchard n (number of binding sites) ([4]; 308 K): 1.1
IC50 ([2]; 24 h incubation, normal cells): 80.9 ± 2.6 µM
IC50 ([2]; 48 h incubation, normal cells): 59.2 ± 2.6 µM
IC50 ([2]; 72 h incubation, normal cells): 42.9 ± 1.3 µM
cleavage of pBR322 DNA [5]: both the Form II and Form III (linear DNA) being present
TI (therapeutic index) = (IC50)CCD-18Co/(IC50)cancer cells, Caco-2 [3]: 0.97
IC50 ([3]; 24 h incubation): 78.7 ± 5.3 µM
IC50 ([3]; 48 h incubation): 58 ± 1.5 µM
IC50 ([3]; 72 h incubation): 44.1 ± 3.6 µM
